# Assay outcomes from PubChem BioAssay.
# Hits are enriched below; roughly 2.1% of the tested compounds scored in any of these assays.
# Yeast life ext = extends the lifespan of yeast; S. cerevisiae growth with nicotinamide, OD615; deaD strain in restrictive glucose medium; inhibition of the nicotinamide effect, % at 10 µM; actives 0.68% (n = 130,000); AID 775;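 active = inhibition above a set limit, placed 3 SD over the median of all compounds, cut at about 26% in these data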
#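 Assay system: engineered S. cerevisiae DeaD replicative-lifespan strain, galactose-grown log-phase cells; Buffer or medium: CSMM-D glucose medium, restrictive; Probe or stimulus: nicotinamide 1.5 mM; Compound: single dose 10 µM compound, 0.25% DMSO; Schedule: 4 h preincubation then 48 h treatment at 30 °C; Technique: OD615 measurement.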
# SDO1 yeast rescue = sdo1-depleted yeast growth rescue. S. cerevisiae sdo1-depleted JHY4D growth rescue, OD600 30 h; hits give high values; pdr5 snq2 efflux-pump mutant strain. z-score at 10 µM. actives 0.21% (n = 140,000);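 active = z-score above 3 at both the 24 hr and the 30 hr optical density reads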
# Yeast growth inh = reduces growth of yeast BB579 in restrictive medium; S. cerevisiae BB579 growth, OD615, 48 h; inhibition, % at 10 µM; actives 0.51% (n = 140,000); AID 804;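 active = inhibition above a set limit, 3 SD over the mean compound inhibition, cut at about 44% in these data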
#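 Test system: S. cerevisiae DeaD strain BB579 yeast; Medium: restrictive CSMM-D medium; Compound: one dose, 10 µM compound with 0.25% DMSO; Incubation: 4 h cell preincubation, 48 h compound exposure, 30 °C humidified; Signal: OD at 615 nm; Benchmarks: amphotericin B at 10 µg/mL as positive control.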
# MRP resist rev = reverses drug resistance mediated by MRP; differential viability (reversal), % at 10 µM; H69AR cells + 2 uM doxorubicin, CellTiter-Glo, 72 h; actives 0.04% (n = 85,000);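 active = viability drop by adding the cancer drug above about 55%, with treated viability meeting a 40% cutoff, limit read from the data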;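 note: larger differential means the compound sensitizes cells more to doxorubicin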
# Phagocytosis inh = macrophage phagocytosis inhibition; actives 0.07% (n = 110,000); J774A.1 macrophage IgG-bead phagocytosis, imaging; inhibition, % at 5 µM; AID 1029;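 active = inhibition above the mean of the plate negative controls plus 5 SD, cut at about 13% in these data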;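 note: phagocytic index as fraction of beads internalized from green versus red external bead signal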
# MRP-1 activ = activators of MRP-1; viability increase, % at 10 µM; actives 0.61% (n = 140,000); H69AR cells + doxorubicin, viability rescue, CellTiter-Glo;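 active = viability gain under doxorubicin at or above a set limit, the compound median plus 3 SD, cut at about 4.7% in these data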;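 note: MRP-1 overexpressing cells given doxorubicin 25 µM after compound pretreatment; 18-22 h compound pretreatment then 72 h with doxorubicin before readout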
# Numbers stand for hits; - = inactive; . = no result given; ! = not confirmed by another sample; [ ] = dose if it differs, or a comment.
SMILES,Yeast life ext,SDO1 yeast rescue,Yeast growth inh,MRP resist rev,Phagocytosis inh,MRP-1 activ
Cc1cccc2cc(CN(Cc3cccs3)S(=O)(=O)c3ccc4c(c3)OCCO4)c(=O)[nH]c12,-,-,-,.,.,9.3
CCc1nnc(NC(=O)CCC(=O)N2CCN(Cc3ccc(Cl)cc3)CC2)s1,-,-,-,-,-,6.3
c1ccc(OCc2nnnn2-c2ccccc2)cc1,-,-,-,.,-,-
CCOc1ccc(S(=O)(=O)Nc2ccc3c(c2)c2c(n3S(=O)(=O)c3ccc(OCC)cc3)CCCC2=O)cc1,-,-,-,.,-,-
O=C(CN1CCOCC1)NCCC12CC3CC(CC(C3)C1)C2,-,-,-,.,-,-
O=C(O)CCCC(=O)Nc1cccc2cccnc12,-,-,-,.,-,-
Cc1ccc(C(=O)NC2c3ccccc3-c3ccccc32)cc1,-,-,-,.,-,-
CCCn1[nH]cc(SC)c(=O)c1=O,42,-,-,-,-,-
Cn1nnc(NC(=S)NC(=O)c2cccs2)n1,-,-,-,.,-,-
N=c1c2c(-c3ccccc3)c(-c3ccccc3)n(Cc3ccco3)c2ncn1CCCn1ccnc1,43,-,-,.,-,-
COc1ccc(NS(=O)(=O)c2cc(NC(=O)CNC(=O)c3ccc(C)s3)ccc2Cl)cc1,-,-,-,.,-,14
Cc1nn2cc(-c3ccc(Cl)cc3)nc2s1,-,-,-,-,-,-
CC(C)c1ccc(NC(=O)COc2nncc3ccccc23)cc1,-,-,-,.,-,-
Cc1ccc(C(=O)C2C(=O)c3ccccc3C2=O)cc1,69,-,-,-,.,-
O=C(N1CCN(c2ccccc2)CC1)C(F)(F)C(F)F,-,-,-,-,-,-
C=CCNC(=O)/C(C#N)=C/c1ccccc1OCc1ccc(C(=O)OC)cc1,35,-,-,.,-,-
Cc1nc2cc(-c3ccsc3-n3c(C)ccc3C)[nH]n2c(=O)c1Cl,-,-,-,-,.,6.0
O=C(O)CCCN1C(=O)/C(=C/c2ccc(-c3nc4ccccc4s3)o2)SC1=S,-,-,-,.,-,-
O=C(CSc1nc2ccccc2c(=O)n1-c1ccccc1)N1CCN(CCO)CC1,-,-,-,-,-,-
CCC(=O)Nc1cccc(NC(=O)c2ccc3c(c2)OCCO3)c1,-,-,-,.,-,-
CCOc1cc(/C=N/NC(=O)CNc2ccc(C)cc2)ccc1OC(=O)c1ccccc1,-,-,-,-,174,-
Oc1c(Cl)cc(Cl)cc1C=Nc1ccccc1N1CCCC1,28,-,-,.,-,-
CCc1nc2c(c(=O)c3ccccc3n2C)c(=O)n1C1CCCCCC1,28,-,-,.,-,-
CC1CCCN(C(=O)COC(=O)c2ccc[nH]c2=O)C1 (configuration not stated),-,-,-,-,-,-
O=S(=O)(c1cccc(NC(=S)NCc2ccco2)c1)N1CCOCC1,-,-,-,.,-,-
SMILES,Yeast life ext,SDO1 yeast rescue,Yeast growth inh,MRP resist rev,Phagocytosis inh,MRP-1 activ
O=C(COC(=O)c1ccccc1Cl)Nc1nccs1,-,-,-,.,-,-
Oc1ccc(Cl)cc1Cc1cc(Cl)ccc1O,-,-,84,.,.,-
O=C(/C=N\O)NCCCNCc1ccccc1,50,-,-,-,-,-
COc1ccccc1/C=C1\SC(=S)N(Nc2nc(C)cc(C)n2)C1=O,-,-,-,.,.,-
N/C(=N\OC(=O)CC1CCCCC1)c1ccccn1,-,-,-,.,-,-
O=C(N/N=C\C=C\c1ccc2c(c1)OCO2)C1COc2ccccc2O1 (configuration not stated),-,-,-,.,-,-
COc1cc(Nc2ccc(C)cc2)c([N+](=O)[O-])nc1[N+](=O)[O-],.,-,-,-,.,-
N#Cc1cc(C(=O)c2ccccc2O)cn(-c2nccs2)c1=O,-,-,-,.,-,-
CC1(C)CC(=O)C(C(C2=C(O)CC(C)(C)CC2=O)c2cccs2)C(=O)C1 (configuration not stated),-,-,-,.,-,-
Nn1c(N2CCCCC2)nc2ccccc21,-,-,-,-,-,-
N#Cc1cc(C(=O)c2cc(F)ccc2O)cn(-c2nccs2)c1=O,41,-,-,.,-,-
Cc1cc(C(=O)COC(=O)c2ccc[nH]c2=O)c(C)n1C1CC1,29,-,-,.,-,-
O=C(CC1SC(=O)N(Cc2ccccc2)C1=O)Nc1nccs1 (configuration not stated),-,-,-,.,-,11.6
CCOC(=O)C(C(=O)Nc1nccs1)C1CCCCC1 (configuration not stated),-,-,-,-,-,4.7
Cc1sc2ncnc(N/N=C/c3ccccc3O)c2c1C,-,-,68,.,-,-
Cc1cccc(Oc2nc(CN3CCOCC3)nc3sc4c(c23)CCCC4)c1,33,-,-,.,-,-
c1ccc(-c2c(-c3ccccc3)n(Cc3ccco3)c3ncnc(NCCCn4ccnc4)c23)cc1,43,-,-,-,-,-
CCOC(=O)C(Cc1c[nH]c2ccccc12)NC(=O)c1ccco1 (configuration not stated),-,-,-,-,90[artifact],-
Cc1c(C(=O)NCc2ccccn2)sc2nc(-c3ccc(F)cc3)cn12,-,-,-,-,.,-
Clc1ccc(OCc2nnnn2-c2ccccc2)cc1,-,-,-,.,-,7.3
COc1ccc(C(=O)NN=C(Cc2ccccc2)Cc2ccccc2)cc1OC,-,-,-,.,-,-
NNC(=O)c1ccc(COc2ccc3c(c2)CCC3)o1,-,-,91,.,-,-
Cc1cccc(OC(=O)n2c(=S)oc3cc(Cl)ccc32)c1,64,-,-,.,-,-
CC(=O)c1cc(-c2ccccc2)n(CC(=O)Nc2cccc(C)c2)c1C,-,-,-,.,-,-
O=C(O)c1cc(-c2ccco2)nc2ccc(Br)cc12,35.7!,-,-,-,-,-
SMILES,Yeast life ext,SDO1 yeast rescue,Yeast growth inh,MRP resist rev,Phagocytosis inh,MRP-1 activ
Cc1cc(C(=O)COC(=O)c2ccc[nH]c2=O)c(C)n1-c1ccc(F)cc1,-,-,54,.,-,-
CCC(C)n1cnc2c(c1=O)c1nc3ccccc3nc1n2-c1ccc2c(c1)OCCO2 (configuration not stated),-,-,-,-,-,-
CCn1c2ccccc2c2nnc(SCC(=O)Nc3ccc4c(c3)OCO4)nc21,-,-,-,-,-,-
O=C(O)CCCCCN1C(=O)/C(=C/c2ccncc2)SC1=S,40.0,-,-,.,.,-
Cc1ccc(C2C(C#N)=C(N)Oc3c2c(=O)n(C)c(=O)n3C)cc1 (configuration not stated),-,-,-,.,.,-
CC1/C(=N/O)CC(c2ccccc2)N(C)C1c1ccccc1 (configuration not stated),.,-,88.0,-,.,-
Cc1ccc(S(=O)(=O)N(C(=O)c2ccncc2)c2ccc(OC(=O)c3ccncc3)c3ccccc23)cc1,-,-,-,.,-,-
